Bioassay records: PubChem, several laboratories
Arrestin-AP2 inh: inhibitors of beta-arrestin/AP2 binding, primary screen, biochemical, GPCR trafficking, flow cytometry. FITC-arrestin peptide / GST-AP2 beads; AP2 beta2 appendage carries R879A mutation. hit rate 0.31% among 340,000. AID 504490, 2011. inhibition, % at 10 µM. beta-arrestin 1 C-terminal peptide binding to AP2 beta2-adaptin appendage (human);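 active = inhibition above a set limit, near 3 SD of compounds lacking own fluorescence, cut at about 54% in these data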
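System: GST-AP2 R879A glutathione beads | Also added: FITC-arrestin peptide, 50 nM | Times: 12 min plus 1 h, RT | Signal: Bead flow cytometry, FITC channel | Buffer or medium: PBS with 0.05% Tween 20 and 0.1% BSA | Read-out basis: Percent drop in bead-associated FITC signal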
ABHD5 PLIN5 PPI: ABHD5-PLIN5 interaction inhibitors, primary screen, cell lysate, split luciferase complementation, luminescence | Perilipin-5 (Homo sapiens) + 1-acylglycerol-3-phosphate O-acyltransferase ABHD5 (Homo … | Split G. princeps luciferase complementation, 4 h | inhibition, % at 4 µM | hit rate 0.78% among 360,000;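 active = inhibition above the mean inhibition across every tested compound plus 3 SD, cut at about 22% in these data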
MBD2 inh: inhibitors of MBD2 binding to methylated DNA, primary screen, biochemical, TR-FRET, DNA-binding domain, human | hit rate 0.31% among 370,000 | AID 686964, 2013 | MBD2 binding to methylated oligonucleotide | Methyl-CpG-binding domain protein 2 (Homo sapiens), Q9UBB5 | inhibition, % at 4.4 µM; in the data active = inhibition above about 13%
Target sequence (Q9UBB5 whole entry, looked up, the tested form may be a part): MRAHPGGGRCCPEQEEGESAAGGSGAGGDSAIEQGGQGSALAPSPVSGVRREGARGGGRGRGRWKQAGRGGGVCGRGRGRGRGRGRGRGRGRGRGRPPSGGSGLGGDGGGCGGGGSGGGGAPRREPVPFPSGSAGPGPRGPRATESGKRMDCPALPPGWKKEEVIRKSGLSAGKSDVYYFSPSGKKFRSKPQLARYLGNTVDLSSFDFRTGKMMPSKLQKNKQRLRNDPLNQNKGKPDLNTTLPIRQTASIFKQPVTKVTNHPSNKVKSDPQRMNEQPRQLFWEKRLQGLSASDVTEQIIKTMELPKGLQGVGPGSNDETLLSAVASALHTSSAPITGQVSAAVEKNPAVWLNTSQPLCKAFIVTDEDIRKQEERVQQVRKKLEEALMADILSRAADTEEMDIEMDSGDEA
UHRF1 MBD2 ctr: UHRF1 methylated DNA binding inhibitors, primary screen, counter-screen for MBD2 inhibitor project, biochemical, TR-FRET, human UHRF1, single concentration. UHRF1 binding to methylated oligo. AID 687016, 2013. hit rate 0.75% among 370,000. inhibition, % at 4.4 µM. E3 ubiquitin-protein ligase UHRF1 (Homo sapiens), Q96T88; in the data active = inhibition above about 21%;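 note: UHRF1 SRA domain binding a hemimethylated CpG hairpin DNA probe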
Beta2AR agonist: beta2AR agonists driving receptor internalization, primary screen, cell-based, FAP fluorogen, flow cytometry | Beta-2 adrenergic receptor (Homo sapiens), P07550 | Am2.2-beta2AR cells | response, % (test concentration not listed) | hit rate 0.43% among 340,000 | AID 504454, 2011;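 active = response above a set limit, near 3 SD of response in nonfluorescent compounds, cut at about 42% in these data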
Rin1-Abl PPI inh: inhibitors of Rin1-Abl protein binding, primary screen, biochemical, TR-FRET. Tyrosine-protein kinase ABL1 (Homo sapiens) + Ras and Rab interactor 1 (Homo sapiens), …. inhibition, % at 7.35 µM. hit rate 0.4% among 360,000; in the data active = inhibition above about 5%, passing the limit was not always enough
A number is an active result; . = inactive; / = not tested or not shown. Shown are actives, neighbours in structure and some others; about 2.5% of the full set was active somewhere.

SMILES	Arrestin-AP2 inh	ABHD5 PLIN5 PPI	MBD2 inh	UHRF1 MBD2 ctr	Beta2AR agonist	Rin1-Abl PPI inh
CC(C)CN1C(=O)[C@]2(CC(=O)N(C)C2c2ccccc2)c2cc(-n3cc(CCc4ccccc4)nn3)ccc21 (some centres undefined)	/	/	.	.	/	/
Oc1ccc(Nc2nc3ccccc3nc2Nc2ccc(O)cc2)cc1	.	57.2	/	/	.	.
C[C@@H]1CN([C@H](C)CO)S(=O)(=O)c2ccc(C#CC3CCCC3)cc2O[C@H]1CN(C)C(=O)Cc1ccccc1	/	.	.	22.0	/	.
O=C(O)CCCN1C(=O)/C(=C\c2ccco2)SC1=S	.	.	.	52.5	.	.
C#CCOCCOCCOCCNc1nc(N2CCN(C(=O)[C@H]([C@@H](C)O)n3cc(CCCCN)nn3)CC2)nc(N2CCN(C(=O)[C@H](CCCCN)n3cc(CCC(=O)O)nn3)CC2)n1	.	.	.	.	.	.
Cc1[nH]n(-c2cccc(Cl)c2)c(=O)c1-c1ccccc1	.	.	.	39	.	.
CC1CN(C(=O)c2cc3c(=O)n4ccccc4nc3n2C)CC(C)O1 (centres undefined)	.	.	.	26.6	.	.
CC1=C/C(=C\c2ccc(Br)o2)C(=O)O1	.	.	15.6	52.7	.	.
COc1ccc(C(=O)N=C2SC3CS(=O)(=O)CC3N2c2ccc(N(C)C)cc2)cc1OC (centres undefined)	.	.	.	.	54	.
Cn1c(Cc2cccs2)nnc1SCC(=O)Nc1ccc2cn[nH]c2c1	/	/	.	.	/	/
C=CCN(C(=O)[C@@H](CCCC)[C@@H](O)c1ccc(C(C)=O)cc1)c1ccccc1	/	/	.	.	/	/
O=C(/C=C/c1cn(-c2ccccc2)nc1-c1cccnc1)c1ccco1	.	.	.	.	80.8	.
C=CCN1[C@H](C#N)[C@@H](c2ccc(C#Cc3cccnc3)cc2)[C@H]1CO	/	/	.	.	/	/
O=C(c1ccccc1)N1CCCc2ccccc21	.	.	.	21	.	.
Cc1ccc(C(=O)Nc2ccccc2[N+](=O)[O-])cc1S(=O)(=O)N1CCOCC1	.	.	.	.	.	.
CC1CCN(S(=O)(=O)c2ccc(C(=O)N3CCCCC3C(=O)O)cc2)CC1 (centres undefined)	.	.	.	.	.	.
O=C(Cc1ccccc1)N/N=C/c1cc(Br)cc(Cl)c1O	.	.	.	57.8	.	.
CN1CCC(C)(C(=O)Nc2cccc(Oc3ccccc3)c2)C1 (centres undefined)	/	.	.	.	/	.
O=C(N/N=C/c1cccn1-c1ccc([N+](=O)[O-])cc1)c1cccnc1	.	.	.	.	.	.
O=C(Nc1ccc(C(=O)N2CCCC2)cc1)C1CCC1	.	.	.	23	.	.
CCN(CC)C(=O)CC[C@H]1CC[C@]2(CCCN(Cc3ccccn3)C2)O1	/	/	.	.	/	/
Cc1onc(-c2c(Cl)cccc2Cl)c1C(=O)OCC(=O)c1ccccc1	.	.	.	52	.	.
COc1ccc(Cc2c(-c3ccco3)nc3ccc(Cl)cn23)c(C)c1	/	26.8	.	.	/	.
CC(C)c1ccc2[nH]c(O)c(N=NC(=O)c3ccc(CSc4nncn4C)cc3)c2c1	.	.	.	.	45	.
CCCCN1C(=O)N2Cc3ccccc3C2CS1(=O)=O (centres undefined)	/	/	.	.	/	/
CCCN(C)C[C@H]1Oc2cc(C#Cc3ccc(F)cc3)ccc2S(=O)(=O)N([C@H](C)CO)C[C@@H]1C	/	.	14.1	22.2	/	.
CCCCCCCCNS(=O)(=O)CCNCc1ccccc1	.	.	.	23	.	.
CC(C)(C)c1ccc(-c2nnc(SCC(=O)Nc3ccc4cn[nH]c4c3)n2-c2ccc(Cl)cc2)cc1	/	/	.	.	/	/
COc1ccc(/C=C2/CCOC2=O)cc1	.	.	.	.	.	.
